Active and inactive are the calls of the source. No cut-off for these calls is given here.

Broadly, the IC50 is the point on the concentration scale where inhibition reaches its midpoint.

For test [1], the target named is T1, Protein cereblon/Aurora kinase A (Homo sapiens) (UniProt O14965+Q96SW2). Briefly: PROTAC activity at AURKA/CRBN in human NGP cells assessed as AURKA degradation measured for 24 hrs by Western blot analysis. It is filed as cell-based. The settings on record: dose 10-1000 nM. Background: A western blot detects proteins with antibodies after separation by electrophoresis.

For test [2], the target named is T1, Protein cereblon/Aurora kinase A (Homo sapiens). The test can be described thus: PROTAC activity at AURKA/CRBN in human NGP cells assessed as AURKA degradation at 10 to 1000 nM measured for 24 hrs in presence of MK-5108 by Western blot analysis. The settings on record: dose 10-1000 nM. It is filed as cell-based.
For test [3] the target is unchanged. The test can be described thus: PROTAC activity at AURKA/CRBN in human NGP cells assessed as AURKA degradation at 10 to 1000 nM measured for 24 hrs in presence of thalidomide by Western blot analysis. It is filed as cell-based. The settings on record: dose 10-1000 nM.
For test [4] the target is unchanged. Briefly: PROTAC activity at AURKA/CRBN in human NGP cells assessed as reduction in AURKA level at 500 nM measured for 1 hr by Western blot analysis. Type of test: cell-based. On the set-up: scale not given: the % may be the effect or the level left. The method in brief:
(§1)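 NGP cells were treated with 500 nM compound and harvested at 0, 1, 3, 6, 24, 48 and 72 h. RIPA lysates (35 µg) were run on 10% SDS-PAGE and blotted to nitrocellulose. AURKA and MYCN were probed with vinculin as loading control and quantified by densitometry. Values are percent remaining relative to the DMSO control at each timepoint (n = 3).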

For test [5] the target is unchanged. Briefly: PROTAC activity at AURKA/CRBN in human NGP cells assessed as reduction in AURKA level at 500 nM measured for 48 hrs by Western blot analysis. Type of test: cell-based. On the set-up: scale not given: the % may be the effect or the level left. The gist of the method:
as §1

In test [6] the target is T2, N-myc proto-oncogene protein (Homo sapiens) (UniProt P04198).
T2 sequence (whole entry): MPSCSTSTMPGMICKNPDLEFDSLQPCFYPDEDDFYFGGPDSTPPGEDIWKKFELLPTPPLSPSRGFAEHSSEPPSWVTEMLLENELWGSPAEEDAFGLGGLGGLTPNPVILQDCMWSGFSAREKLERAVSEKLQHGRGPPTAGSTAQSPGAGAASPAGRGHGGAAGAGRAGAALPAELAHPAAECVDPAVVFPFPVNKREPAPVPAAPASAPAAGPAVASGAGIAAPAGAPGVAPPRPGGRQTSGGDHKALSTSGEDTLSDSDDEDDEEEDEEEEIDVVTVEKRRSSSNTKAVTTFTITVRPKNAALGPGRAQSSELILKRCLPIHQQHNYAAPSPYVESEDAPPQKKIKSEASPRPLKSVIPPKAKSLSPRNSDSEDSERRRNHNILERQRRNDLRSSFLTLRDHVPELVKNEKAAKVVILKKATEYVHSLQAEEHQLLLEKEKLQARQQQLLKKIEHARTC
The test can be described thus: Induction of MYCN degradation in human NGP cells at 500 nM by Western blot analysis. It is filed as cell-based. The settings on record: time <= 72.0 hrs. The method in brief:
as §1

The target of test [7] is T2, N-myc proto-oncogene protein (Homo sapiens). Briefly: Induction of MYCN degradation in human NGP cells at 500 nM measured for 72 hrs by Western blot analysis relative to control. Type of test: cell-based. The gist of the method:
as §1

Another test deals with SK-N-AS. Briefly: Antiproliferative activity against human SK-N-AS cells assessed as reduction in cell viability incubated for 48 hrs. The settings on record: Homo sapiens, SK-N-AS, 48 h; read-out: IC50. It is filed as functional, cell-based. The method in brief: (§2)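 Cells were grown in RPMI 1640 with 10% FCS and 2 mM L-glutamine. Seeding was 4500 cells/well for NGP, IMR-32 and N206, and 2100 cells/well for SK-N-AS, with adherence overnight. Compound was dispensed over a concentration range in triplicate. Confluence was imaged live for 48 h and normalised to the DMSO control. Absolute IC50 came from a four-parameter variable-slope fit (n = 4).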

Test [8] can be described thus: Antiproliferative activity against human N206 cells assessed as reduction in cell viability incubated for 48 hrs relative to control. Type of test: functional.
Test [9] is described as follows: Antiproliferative activity against human NGP cells assessed as reduction in cell viability incubated for 48 hrs. It is filed as functional, cell-based. The gist of the method: as §2
Test [10] in a line: Antiproliferative activity against human NGP cells assessed as reduction in cell viability incubated for 48 hrs relative to control. Type of test: functional.
For test [11], the system named is IMR-32. The test can be described thus: Antiproliferative activity against human IMR-32 cells assessed as reduction in cell viability incubated for 48 hrs. The settings on record: IMR-32, 48 h. Type of test: functional, cell-based. The method in brief:
as §2

For test [12], the system named is IMR-32. The test can be described thus: Antiproliferative activity against human IMR-32 cells assessed as reduction in cell viability incubated for 48 hrs relative to control. It is filed as functional. The method in brief:
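Cells grown in RPMI 1640 with 10% fetal calf serum, 2 mM L-glutamine and penicillin/streptomycin at 37 °C, 5% CO2. Seeded at 4500 (IMR-32) or 2100 (SK-N-AS) cells/well in 384-well plates and left to adhere overnight. Concentration range dispensed in triplicate. Confluence tracked by IncuCyte live-cell imaging, and 48h values normalized to DMSO. Absolute IC50 taken from a four-parameter variable-slope fit (n = 4).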

In test [13] the test system is NGP. Briefly: Induction of apoptosis in human NGP cells assessed as increase in caspase3/7 level at 1000 nM incubated for 24 hrs. Type of test: functional, cell-based. The method in brief: (§3)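 NGP cells were seeded at 25,000 cells/well and allowed to adhere overnight. Compound was dispensed in triplicate with DMSO matched. At 24 h, cell-occupied area was imaged live, then a Caspase-Glo 3/7 assay was run using 50 µL reagent per well. Signal is expressed per cell-occupied area.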

Test [14] concerns NGP. Briefly: Induction of apoptosis in human NGP cells assessed as increase in caspase3/7 level at 10 nM incubated for 24 hrs. Type of test: functional, cell-based. The gist of the method:
as §3

Test [15] deals with T1, Protein cereblon/Aurora kinase A (Homo sapiens). The test can be described thus: PROTAC activity at AURKA/CRBN in human NGP cells assessed as AURKA degradation at 10 to 1000 nM measured for 24 hrs by immunoblotting analysis. Type of test: cell-based. The settings on record: dose 10-1000 nM. The method in brief:
(§4)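 NGP cells were seeded at about 2×10^6 per flask, adhered for 48 h, and were then treated for 24 h with DMSO matched. Lysis was in RIPA with protease/phosphatase inhibitors. AURKA was quantified by capillary Simple Western with peak areas normalised to vinculin. Fold change is relative to DMSO (mean ± SD, n = 3).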

For test [16] the target is unchanged. The test can be described thus: PROTAC activity at AURKA/CRBN in human NGP cells assessed as increase in pCHK1 level at 10 to 1000 nM measured for 24 hrs by immunoblotting analysis. It is filed as cell-based. The settings on record: dose 10-1000 nM.
The nature of test [17]: Growth inhibition of patient derived NB059 Neuroblastoma organoid assessed as reduction in viability incubated for […] by CellTiter Glo 3D assay relative to control. Type of test: functional. The settings on record: Homo sapiens.
Test [18] is described as follows: Growth inhibition of patient derived NB139 Neuroblastoma organoid assessed as reduction in viability […] by CellTiter Glo 3D assay. It is filed as functional, tissue-based. The settings on record: Homo sapiens. The gist of the method: (§5)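 Patient-derived organoids were dissociated to single cells with Accutase and seeded in NB organoid medium at 5000 (000GKX), 20000 (NB059), 5000 (NB067) or 3000 (NB139) cells/well. Compound was added after 24 h over a concentration range in triplicate, with DMSO matched. Incubation was 120 h at 37 °C and 5% CO2. Viability was read by CellTiter-Glo 3D, and absolute IC50 derived (n = 1).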
(Cellular ATP, detected with luciferase, serves as a proxy for viable cell number.)

Test [19] in a line: Growth inhibition of patient derived NB139 Neuroblastoma organoid assessed as reduction in viability incubated for […] by CellTiter Glo 3D assay relative to control. Type of test: functional. The settings on record: Homo sapiens.
Test [20] is described as follows: Growth inhibition of patient derived NB067 Neuroblastoma organoid assessed as reduction in viability […] by CellTiter Glo 3D assay. It is filed as functional, tissue-based. The settings on record: Homo sapiens. The method in brief:
as §5

For test [21], the target named is T1, Protein cereblon/Aurora kinase A (Homo sapiens). The test can be described thus: PROTAC activity at AURKA/CRBN in human NGP cells assessed as AURKA degradation at 10 to 1000 nM measured for 24 hrs by Western blot analysis relative to control. It is filed as cell-based. The settings on record: dose 10-1000 nM. The method in brief: as §4

T1 sequence (O14965 whole entry, looked up): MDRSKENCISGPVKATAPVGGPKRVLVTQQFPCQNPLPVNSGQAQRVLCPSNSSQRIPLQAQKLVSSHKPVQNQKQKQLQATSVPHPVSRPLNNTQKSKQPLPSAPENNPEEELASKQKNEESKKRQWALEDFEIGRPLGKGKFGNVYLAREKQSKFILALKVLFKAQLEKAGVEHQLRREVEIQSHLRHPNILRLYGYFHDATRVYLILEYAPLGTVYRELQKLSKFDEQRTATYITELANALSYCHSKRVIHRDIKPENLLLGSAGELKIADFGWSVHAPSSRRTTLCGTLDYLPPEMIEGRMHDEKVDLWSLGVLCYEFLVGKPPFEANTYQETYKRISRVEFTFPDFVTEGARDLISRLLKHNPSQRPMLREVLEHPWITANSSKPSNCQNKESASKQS
T1 sequence (Q96SW2 whole entry, looked up): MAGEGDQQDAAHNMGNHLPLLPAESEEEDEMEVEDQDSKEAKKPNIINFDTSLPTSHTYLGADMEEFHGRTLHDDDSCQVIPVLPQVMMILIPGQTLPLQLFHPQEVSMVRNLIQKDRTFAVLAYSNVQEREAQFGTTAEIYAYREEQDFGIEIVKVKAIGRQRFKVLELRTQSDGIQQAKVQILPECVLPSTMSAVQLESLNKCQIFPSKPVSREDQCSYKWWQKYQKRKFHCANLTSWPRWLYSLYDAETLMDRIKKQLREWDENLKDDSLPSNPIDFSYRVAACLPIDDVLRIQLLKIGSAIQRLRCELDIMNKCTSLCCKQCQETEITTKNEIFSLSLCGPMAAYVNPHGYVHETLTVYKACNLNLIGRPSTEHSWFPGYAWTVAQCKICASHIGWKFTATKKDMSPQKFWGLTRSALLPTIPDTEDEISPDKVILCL

For the compound `O=C1CCC(N2C(=O)c3cccc(OCCOCCOCCOCCNC(=O)[C@]4(Cc5cccc(Nc6nccs6)n5)CC[C@@H](Oc5cccc(Cl)c5F)CC4)c3C2=O)C(=O)N1` (some centres not stated), the outcome (in test [1]; in the test on NGP [13]; with NGP [14]; in test [15]; in [16]) was Active. The outcome in test [2] and in test [3] was inactive. Also, the Activity in [4] is 7%; in test [5], 100%; in test [6] it was “Dose-Dependent Effect”; in test [7], 73%. Also, the IC50 in the test with SK-N-AS turned out to be 6.69 µM; in [9] it was 31.9 nM; in the test with IMR-32 [11] it was 21.5 nM; in test [18] it was 131 nM; in [20] it was 26.4 nM. Besides, the Emax in test [8] was found to be 53.5%; in test [10] it was 27.8%; in the test with IMR-32 [12], 14.1%; in [17], 80.2%; in test [19], 37.8%; in [21], 85%.

The values above are taken from ChEMBL document CHEMBL5331087, “Targeted AURKA degradation: Towards new therapeutic agents for neuroblastoma” (Eur J Med Chem, 2023).
